Assays:
CD11b [1] = experiment: Flow cytometry, surface expression of CD11b after Mn2+ activation; type: cell-based, mouse (NOD, BALB/c)
Method in brief: (§1)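 NOD and BALB/c PBMC, isolated over density medium and used without further purification, were stained with or without Mn2+ activation for CD4, CD40, CD18, CD11a and CD11b, with isotype controls (1 to 3 × 10^5 cells per stain). Flow cytometry, lymphocyte gate split into CD4hi (conventional CD4), CD4lo (Th40) and CD4-negative cells. CD11a or CD11b surface expression compared ± Mn2+.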

CD11a [2] = experiment: Flow cytometry, surface expression of CD11a after Mn2+ activation; type: cell-based, mouse (NOD, BALB/c)
Method in brief: as §1

CD69 = experiment: Flow cytometry, surface expression of CD69 after Mn2+ activation; type: cell-based, mouse (NOD, BALB/c); details: PBMC and spleen, Mn2+ 30 min
CD40 = experiment: Flow cytometry, surface expression of CD40 after Mn2+ activation; type: cell-based, mouse (NOD, BALB/c)
Method in brief: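 Flow cytometry on unfractionated PBMC from NOD and BALB/c mice ± Mn2+ activation, stained for CD4, CD40, CD18, CD11a and CD11b with isotype controls (1 to 3 × 10^5 cells). CD40 assessed in CD4hi, CD4lo (Th40) and CD4-negative subsets of the lymphocyte gate, read as overall mean fluorescence intensity. Two-tailed t test.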

CD154 = experiment: Flow cytometry, surface expression of CD154 after Mn2+ activation; type: cell-based, mouse (NOD, BALB/c); details: PBMC and spleen, Mn2+ 30 min
CD25 = experiment: Flow cytometry, surface expression of CD25 after Mn2+ activation; type: cell-based, mouse (NOD, BALB/c); details: PBMC and spleen, Mn2+ 30 min
CD18 [3] = experiment: Flow cytometry, surface expression of CD18 after Mn2+ activation; type: cell-based, mouse (NOD, BALB/c)
Method in brief: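 Density-medium-purified PBMC from NOD and BALB/c mice, unactivated or Mn2+-activated, stained for CD4, CD40, CD18, CD11a and CD11b against isotype controls; 1 to 3 × 10^5 cells per stain. Lymphocytes gated as CD4hi, CD4lo (Th40) or CD4-negative, then CD18hi and CD18lo populations scored. One-way ANOVA with Tukey's multiple comparisons test.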

CD11b [4] = experiment: Control immunoprecipitation; type: binding, mouse (NOD); details: NOD cell lysates; OVA-pep IP, control for KGYY15
CD11a [5] = experiment: Control immunoprecipitation; type: binding, mouse (NOD); details: NOD cell lysates; OVA-pep IP, control for KGYY15
CD18 [6] = experiment: Control immunoprecipitation; type: binding, mouse (NOD); details: NOD cell lysates; OVA-pep IP, control for KGYY15
[7] = biological target: FITC-conjugated mouse KGYY15 (mouse); experiment: flow cytometry on cells
[8] = system: integrin α5β1 (CD49e/CD29); details: cited from earlier work
[9] = system: integrin αMβ2 (CD11b/CD18); details: cited from earlier work
integrin αIIbβ3 = details: cited from earlier work
[10] = PBMC, any cell type, either strain
[11] = spleen cells, two mouse strains
[12] = PBMC conventional CD4 T cells, both strains
[13] = PBMC, BALB/c Th40, NOD Th40 and CD4-negative cells

Molecule: [Mn+2] [Mn^2+, manganese divalent ions]
- surface expression of CD11b (CD11b [1]; [10]): no change
- surface expression of CD11b (CD11b [1]; [11]): did not reveal any change
- surface expression of CD11a (CD11a [2]; [10]): no change
- surface expression of CD11a (CD11a [2]; [11]): did not reveal any change
- surface expression of CD69 (CD69): None of the three molecules was affected
- surface expression of CD40 (CD40; [12]): did not change surface expression of CD40 or CD18
- percentage of cells expressing CD40 on surface (CD40; PBMC, NOD and BALB/c): did not increase the percentage of cells expressing CD40
- intensity of CD40 surface expression (CD40; [13]): significantly elevated
- surface expression of CD40 (CD40; [11]): did not reveal any change
- surface expression of CD154 (CD154): None of the three molecules was affected
- surface expression of CD25 (CD25): None of the three molecules was affected
- surface expression of CD18 (CD18 [3]; [12]): did not change surface expression of CD40 or CD18
- CD18hi population (CD18 [3]; [13]): decrease in the CD18^hi population
- CD18lo population (CD18 [3]; [13]): corresponding increase in the CD18^lo population
- surface expression of CD18 (CD18 [3]; [11]): did not reveal any change

Molecule: OVA-peptide: unrelated peptide, the 17-amino-acid OVA (323–339) peptide, control for KGYY15 (KISQAVHAAHAEINEAG; UniProt P01012 323-339, looked up, fragment)
- immunoprecipitation of CD11b (control) (CD11b [4]): No CD11a, CD11b, or CD18 was immunoprecipitated
- immunoprecipitation of CD11a (control) (CD11a [5]): No CD11a, CD11b, or CD18 was immunoprecipitated
- immunoprecipitation of CD18 (control) (CD18 [6]): No CD11a, CD11b, or CD18 was immunoprecipitated

Molecule: recombinant CD11a/CD18 (R&D Systems cat# 3868-AV-050) (from UniProt P20701 26-1090; P05107 23-700) (complex)
- percent reduction of KGYY15-FITC staining of NAMALWA cells [7]: 29.4%

Molecule: recombinant CD11b/CD18 (R&D Systems cat# 4047-AM-050) (from UniProt P11215 17-1104; P05107 23-700) (complex)
- percent reduction of KGYY15-FITC staining of NAMALWA cells [7]: 22.7%

B1: CD154: natural CD40-ligand, whole protein (protein, UniProt P27548 112-260, looked up)
CD40 ligand, soluble form: MQRGDEDPQIAAHVVSEANSNAASVLQWAKKGYYTMKSNLVMLENGKQLTVKREGLYYVYTQVTFCSNREPSSQRPFIVGLWLKPSSGSERILLKAANTHSSSQLCEQQSVHLGGVFELQAGASVFVNVTEASQVIHRVGFSSFGLLKL
- binding to integrin [8]: binds
- binding to integrin [9]: binds
- binding to integrin (integrin αIIbβ3): binds

— publication PMC10141526 (The Journal of Biological Chemistry, 2023)
